From ChEMBL document CHEMBL4513216, “Probing the Open Global Health Chemical Diversity Library for Multistage-Active Starting Points for Next-Generation Antimalarials” (ACS Infect Dis, 2020) come the findings set out here.

Structures are written as SMILES.

The nature of the series: Toxicity liver stage against HepG2, at 10uM. It counts as cell-based. The conditions noted are these: human, HepG2-A16-CD81EGFP cells; read-out: INHIBITION
The arrangement: test concentration 10 uM, cell line HepG2-A16-CD81EGFP. The method in brief:
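Uninfected HepG2-A16-CD81EGFP cells, 3 × 10^3 per well, 1536-well, plated on prespotted compound at 10 μM final, parasite-free screening media added to match infected plates; puromycin 10 μM positive, DMSO 0.5% negative; run in parallel with 48 h PbLuc assay at 37 °C, 5% CO2; viability by CellTiter-Glo luminescence, normalized to controls.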
Turning to `CC(C)(C)c1coc([C@@H]2COCCN2Cc2csnn2)n1`, the cytotoxicity at 10 µM was determined as 3.33%.
With `Cc1cc(Cc2ccc(S(=O)(=O)N3CCCC3)cc2)c(=O)[nH]n1`, the cytotoxicity at 10 µM was 6.47%.
Consider `N#Cc1nc(COc2ccc3c(c2)OCO3)oc1N1CCCCCC1`, for which the cytotoxicity at 10 µM was -34.6%.
As for `CCN(CC)CCSc1nnc(N2CCN(c3ccccc3)CC2)s1`, the cytotoxicity at 10 µM was -21.9%.
As to `CCOC(=O)CN1CCC2(CCCN(CCOc3ccccc3)C2)C1` (centres undefined), the cytotoxicity at 10 µM was -2.63%.
Then `O=C([C@H]1CCCO1)N1CC[C@@H](O)[C@@H]1Cc1ccccc1`, with 1.41%; and `c1ccc(O[C@@H]2CC[C@H]3[C@H]2OCCN3Cc2ccsc2)nc1`, with 1.24%.
To `Cc1oncc1C(=O)N1CC[C@H]2[C@H]1CCN2Cc1ccccn1` belongs 6.15%; to `CNc1nc2c(s1)C(c1ccccc1Cl)CC(=O)N2` (centres undefined), 2.82%.
As to `Cc1c(C(=O)N2CCN(C)CC2)n(C)c2ccc(Cl)cc12`, the cytotoxicity at 10 µM is -2.46%.
Regarding `COC(=O)c1cc(C2CC2)nc2c(Cl)cnn12`, the cytotoxicity at 10 µM turned out to be 14.7%.
Then `Cc1noc(C2CCN(C(=O)c3cccs3)CC2)n1`, with -1.22%; and `COC(=O)CCn1ccc(=O)c2ccccc21`, with -6.84%; and `CCCC(=O)NCCc1cc(NC)nc(-c2ccccn2)n1`, with 1.12%.
`COc1ccc(CN(C)CC2(O)CCNC2)cc1` (centres undefined): the cytotoxicity at 10 µM was -1.68%.
On to `COc1ccccc1CN1CCCC(Cc2nccnc2N)C1` (centres undefined), for which the cytotoxicity at 10 µM was -3.81%.
Regarding `CCC(=O)N1CCC(c2ncncc2C)CC1`, the cytotoxicity at 10 µM is -11.5%.
Then `Cc1cc(CC2COCCN(CCc3ccccc3)C2)ncn1` (centres undefined), with 2.04%.
Then `c1ccc(N2CCN(Cc3cnc(C4CCCCO4)nc3)CC2)cc1` (centres undefined), with 0.59%.
`CN1CCCC(c2ccnc(C(=O)NC3CC3)c2)C1` (centres undefined): the cytotoxicity at 10 µM is -29.5%.
For the compound `CCCC(=O)N1CCCCC1c1nccc(C)n1` (centres undefined), the cytotoxicity at 10 µM is -21%.
Consider `NC(=O)C1(c2cnccn2)CCCN1Cc1ccc(F)c(F)c1` (centres undefined), for which the cytotoxicity at 10 µM was -14%.
Turning to `c1ccc(OCCN2CCC(c3nnc(-c4cccnc4)o3)CC2)cc1`, the cytotoxicity at 10 µM is -27.9%.
Turning to `Cc1n[nH]cc1C(=O)N1CCCC(n2nnc3cc(F)ccc32)C1` (centres undefined), the cytotoxicity at 10 µM was -2.91%.
To `CN1CC(=O)N(C2CCC2)Cc2c(NC3CCNCC3)ncnc21` belongs 8.77%; to `CC(NS(=O)(=O)CC1(C#N)CCCC1)c1cccc(-n2cccn2)c1` (centres undefined), 3.15%; to `FC(F)(F)Oc1cccc(CNCc2ccc(-n3cncn3)nc2)c1`, 20.3%.
With `COCc1nc(C(=O)NS(=O)(=O)c2ccc(F)c(F)c2)cs1`, the cytotoxicity at 10 µM was 7.97%.
To `CC(C)(C)C(=O)NCCC(=O)NS(=O)(=O)c1cccnc1` belongs -3.15%.
For `CCN(Cc1ccoc1)c1ncc(S(N)(=O)=O)s1`, the cytotoxicity at 10 µM came out at 5.73%.
Then `O=C1c2ccccc2C(=O)N1CC(O)Cn1nc(-c2cccs2)oc1=O` (centres undefined), with -14.5%; and `CN(Cc1ccncc1)C(=O)CCNS(=O)(=O)c1cccnc1`, with 0.541%.
On to `Cc1cc(Br)oc1C(=O)N1CCN(CC(N)=O)CC1`, for which the cytotoxicity at 10 µM stood at 0.658%.
On to `CCCS(=O)(=O)NCC(C)(O)c1ccsc1` (centres undefined), for which the cytotoxicity at 10 µM was -1.7%.
To `O=C(Nc1nnc(C(F)F)s1)N[C@H](CCO)c1ccccc1` belongs 1.88%; to `CCOc1cc(C)nc(N2CCN(C(=O)c3cc(Cl)c[nH]3)CC2)n1`, 6.81%.
To `COc1ccc2c(c1)C(=O)N(C)C1(CCN(C(=O)OC(C)(C)C)CC1)N2` belongs 25.1%; to `COc1cccc2c1N(Cc1nc3c(cnn3C)c(=O)[nH]1)CCC2`, -4.15%; to `CCN(CC)S(=O)(=O)N1CCCC1c1nnc2n1CCCCC2` (centres undefined), -6.83%.
On to `CN(C(=O)COC1CCCC1)C1CCN(CC2CCOC2)CC1` (centres undefined), for which the cytotoxicity at 10 µM is -9.98%.
As to `NC(=O)CN1CCCC1c1ccccc1Br` (centres undefined), the cytotoxicity at 10 µM worked out at 4.01%.
To `COc1ccnc(N(C)Cc2ccccc2O)n1` belongs 2.29%; to `Cc1ccsc1CNc1ccc(C(=O)N2CCNC(=O)C2)cn1`, 7.04%.
Regarding `Cc1noc(C)c1CN(C)Cc1nc(N)c2ccccc2n1`, the cytotoxicity at 10 µM came out at 8.85%.
Consider `COc1ccccc1C1(CNCc2cccc(C#N)c2)CCOCC1`, for which the cytotoxicity at 10 µM came out at 6.37%.
To `COCCCN(C)S(=O)(=O)c1ccc(C(F)(F)F)cc1C#N` belongs -4.55%.
As to `CC(C)c1nnc2n1CCN(C(C)c1nnc(-c3cccs3)o1)C2` (centres undefined), the cytotoxicity at 10 µM came to 7.8%.
Consider `O=C(NCC1(Sc2ccccc2)CC1)c1c[nH]nn1`, for which the cytotoxicity at 10 µM is -17.9%.
For the compound `O=C(c1ccc2c(c1)CCO2)N1CCN(c2ncccn2)CC1`, the cytotoxicity at 10 µM stood at 8.92%.
With `Cc1cccnc1CSCCCNS(C)(=O)=O`, the cytotoxicity at 10 µM was -15.1%.
Consider `CCS(=O)(=O)CCN(C)Cc1cc(C)ccc1OC`, for which the cytotoxicity at 10 µM was -51.5%.
For `O=C(c1ccc2c(c1)[nH]c(=O)n2C1CCCC1)N1CCC1`, the cytotoxicity at 10 µM was -46.4%.
As for `Cn1cc(CCCN2CCN(C(=O)c3cccc(O)c3)CC2)cn1`, the cytotoxicity at 10 µM is -46.1%.
As to `N#Cc1ccccc1CN(CC(N)=O)C1CCCC1`, the cytotoxicity at 10 µM worked out at 10.4%.
Consider `CC(C)COC1CCN(S(=O)(=O)Cc2cccc(F)c2)CC1`, for which the cytotoxicity at 10 µM is -2.11%.
As to `CC(O)(CNc1ccccn1)c1ccccc1` (centres undefined), the cytotoxicity at 10 µM was -44.3%.
For `CCCS(=O)(=O)N1CCC(NC(=O)c2ccc(Cl)s2)CC1`, the cytotoxicity at 10 µM amounted to 22.4%.
Then `Cc1ccc(N2CCC(c3cc(Cc4ccccc4)n[nH]3)CC2)nn1`, with 3.53%; and `COc1ccccc1CN1C(=O)O[C@@H]2CN(c3nc(C)cnc3C)C[C@@H]21`, with 1.06%; and `COCCn1ccnc1C1CCCN(C(=O)CSc2nnc(C)o2)C1` (centres undefined), with -4.3%.
In the case of `C=C(C)COc1ccc(C(=O)NCCn2c(C)cc(C)nc2=O)cc1`, the cytotoxicity at 10 µM was -4.83%.
For the compound `c1cncc(CN2CCCC(Nc3ncnc4c3CCNCC4)C2)c1` (centres undefined), the cytotoxicity at 10 µM worked out at 4.42%.
Consider `CS(=O)(=O)N1CC[C@]2(O)CCN(c3ccnc(N)n3)C[C@@H]2C1`, for which the cytotoxicity at 10 µM is 21%.
On to `CC(C1CCN(Cc2c(Cl)ccc(O)c2Cl)CC1)N1CCN(C)CC1` (centres undefined), for which the cytotoxicity at 10 µM is -12%.
Regarding `COCC(=O)N1CCC(C(=O)N(C)CCCc2nccn2C)CC1`, the cytotoxicity at 10 µM is -1.81%.
Regarding `COc1cnc(N2CCN(C)CC2)nc1-c1ccnn1C`, the cytotoxicity at 10 µM turned out to be 0.868%.
For the compound `Cc1cnc(NCCCN2CCCCC2CO)nc1` (centres undefined), the cytotoxicity at 10 µM is -7.17%.
Then `Cc1ccsc1-c1nccn1CCN1CCCOC1=O`, with -4.68%.
For the compound `COCc1ncc(CN(Cc2ccco2)C(C)C(C)C)cn1` (centres undefined), the cytotoxicity at 10 µM is -0.0832%.
In the case of `O=C(NCc1cn2c(n1)SCC2)c1cn(CCN2CCCCC2)nn1`, the cytotoxicity at 10 µM is -3.69%.
As for `O=c1[nH]nc(CNCc2ccc(OC34CCCN(CC3)C4)cc2)[nH]1` (centres undefined), the cytotoxicity at 10 µM is -2.83%.
To `CN(CCO)Cc1nnc(C2CCN(C(=O)c3ccccc3)CC2)n1C` belongs 1.93%.
On to `CN(C)c1nc2n(c(=O)n1)CCN2C(=O)Nc1ccccc1`, for which the cytotoxicity at 10 µM amounted to 4.73%.
To `COc1nc2c(cc1C(=O)N1C[C@H](N)C[C@H]1C(=O)NC(C)C)CCC2` belongs -9.49%; to `CC(C(=O)NCc1ccc(N2CCNC(=O)C2)cc1)c1cccs1` (centres undefined), -4.43%.
Turning to `Cc1cc(C(=O)N2CCCC2)ccc1NCc1nc(CC(C)C)no1`, the cytotoxicity at 10 µM is -4.09%.
Take `O=C(NCCc1ccc(Cl)s1)NCc1nnc2n1CCCC2`: the cytotoxicity at 10 µM was -2.45%.
To `Cn1ccnc1CN1CCCN(C(=O)c2ccc3[nH]cnc3c2)CC1` belongs -0.565%.
Turning to `Cc1cnn(CC2CN(c3ccc(C#N)cn3)CCO2)c1` (centres undefined), the cytotoxicity at 10 µM was -1.26%.
To `O=C(CS(=O)(=O)Cc1cc(Cl)c2c(c1)OCO2)N1CCCC1` belongs -8.91%; to `Cc1nc(C)c(CC(=O)Nc2nc(C)c(C)s2)c(=O)[nH]1`, -6.28%; to `Cc1noc(C)c1C(C)C(=O)N1CCCN(Cc2cscn2)CC1` (centres undefined), -4.28%.
To `Cc1cc(C)n(CC2CCCN2C(=O)c2ccc3ccccc3n2)n1` (centres undefined) belongs -2.53%; to `Cc1cc(C)n(CC2CCCN2C(=O)c2cccnc2N(C)C)n1` (centres undefined), -3.56%; to `CCc1noc(C(C)N2CCN(Cc3nc(C)c(C)o3)CC2)n1` (centres undefined), -1.71%.
In the case of `CC1CCCN(C(=O)CCc2cccnc2)C1` (centres undefined), the cytotoxicity at 10 µM was -3.4%.
In the case of `Cn1nccc1C1CCN(CC(O)c2cccc(F)c2)CC1` (centres undefined), the cytotoxicity at 10 µM is -11.8%.
With `COCC(C)NC(=O)c1cc(Br)c2c(c1)OCCO2` (centres undefined), the cytotoxicity at 10 µM was 3.54%.
Take `CCc1ncncc1C(=O)N1CCOC(c2nc(C)n[nH]2)C1` (centres undefined): the cytotoxicity at 10 µM was 0.842%.
On to `Cc1nnc(CN2CCN(CC(O)c3cccc(F)c3)CC2)n1C` (centres undefined), for which the cytotoxicity at 10 µM is -1.92%.
As to `Cc1nc(CN2CCOC(Cn3cncn3)C2)nc2ccccc12` (centres undefined), the cytotoxicity at 10 µM is -0.241%.
Then `Cc1nc2c(c(C)c1CC(=O)Nc1cccc(C#N)c1)c(=O)[nH]n2C`, with 3.99%; and `O=C(C1CCCCC1)N1CC2(CCNCC2)C1`, with -8.58%; and `CCOC(=O)N1CC2(CCNCC2)c2cc(Cl)ccc21`, with -0.449%.
`CN(C)CCN1CCOCC2(CCCN(C(=O)c3ccccc3)C2)C1` (centres undefined): the cytotoxicity at 10 µM is 5.31%.
Turning to `Cc1ccc(CN2CCCC3(CCCC(=O)N3)C2)s1` (centres undefined), the cytotoxicity at 10 µM was -0.361%.
As for `c1ccc(CN2CCCC3(CCN(Cc4cccs4)C3)C2)nc1` (centres undefined), the cytotoxicity at 10 µM was -8.75%.
In the case of `CC[C@@H]1N(Cc2ccc(F)cc2)CCC[C@]12CCC(=O)N2C`, the cytotoxicity at 10 µM worked out at 9.42%.
With `CO[C@@H]1CCN(Cc2ccccn2)[C@@H]2CN(Cc3ccco3)C[C@@H]21`, the cytotoxicity at 10 µM came to 6.73%.
